About 2,000 (1%) of roughly 200,000 compounds were called active.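 The calls were made as follows: active = inhibition above the campaign mean inhibition of all tested compounds plus 3 SD (cut at about 20% in these data); inactive = the rest.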 The entries come from a sample that favours actives as a whole.
molecular target: Neuropeptide Y receptor type 1 (Homo sapiens) (UniProt P25929); experiment: blockers of human neuropeptide Y Y1 receptor – cell-based, primary screen (AID 1040); conditions: HEK293-CNG Y1 cells, membrane potential fluorescence; at 3.6 µM; hits give high values; NPY at EC95, then isoproterenol;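 also: 0% = DMSO wells given NPY plus isoproterenol and 100% = isoproterenol alone without NPY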
Method in brief: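 Material: HEK293 cells with Y1 receptor plus CNG channel; times: compound incubation 1 h at room temperature, readout 45 min post-stimulation; signal: fluorescence, membrane potential probe; read-out basis: fluorescence ratio normalized to % inhibition between controls; benchmarks: full-block control isoproterenol-only wells, zero-block control NPY plus isoproterenol wells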

Neuropeptide Y receptor type 1 (Homo sapiens), sequence (P25929 whole entry, looked up): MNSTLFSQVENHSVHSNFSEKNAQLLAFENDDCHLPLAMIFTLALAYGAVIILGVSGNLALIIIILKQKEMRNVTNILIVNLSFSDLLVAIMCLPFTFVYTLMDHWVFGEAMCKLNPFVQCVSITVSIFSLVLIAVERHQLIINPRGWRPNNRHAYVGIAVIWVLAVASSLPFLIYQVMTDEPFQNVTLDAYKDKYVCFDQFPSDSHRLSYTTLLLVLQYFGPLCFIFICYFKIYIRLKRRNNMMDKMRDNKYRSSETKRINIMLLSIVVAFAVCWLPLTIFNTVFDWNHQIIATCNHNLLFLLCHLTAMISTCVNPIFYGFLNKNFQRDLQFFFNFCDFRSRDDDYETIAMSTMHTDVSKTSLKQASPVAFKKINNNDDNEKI

Compound	inhibition
O=C(CSc1nc2cc3c(cc2c(=O)n1CCC1=CCCCC1)OCO3)NCc1ccco1	26.8% (active)
CCOc1ccc(S(=O)(=O)NCCSc2ccccc2)cc1	28.4% (active)
CS(=O)(=O)N1CCCC(C(=O)N2CCOCC2)C1 (stereo not drawn)	94.5% (active)
CCc1nc(Nc2ccc3nccnc3c2)c2oc3ccccc3c2n1	-0.08% (inactive)
COc1ccc(NC(=O)CCNS(=O)(=O)c2ccc3c(c2)c(=O)n(C)c(=O)n3C)cc1OC	5.39% (inactive)
CC(C)Oc1ccccc1C(=O)NC(CO)C(=O)O (stereo not drawn)	-2.02% (inactive)
COc1ccc(OC)c(NC(=O)CSc2nc3cccnc3n2C)c1	10.8% (inactive)
COCCCNC(=S)N1CCCC(c2nc3cc(C)c(C)cc3[nH]2)C1 (stereo not drawn)	-0.11% (inactive)
CCC(C)NC(=O)CN(C1CCCCC1)S(C)(=O)=O (stereo not drawn)	0.13% (inactive)
Cc1cc(C)c(NC(=O)C[N+](C)(C)CC(O)COc2cccc3ccccc23)c(C)c1 (stereo not drawn)	-12.8% (inactive)
O=C(NCc1ccncc1)NC12CC3CC(CC(C3)C1)C2	-6.14% (inactive)
NS(=O)(=O)c1ccc(N=Cc2ccc(Br)s2)cc1	2.13% (inactive)
C=C(C)Cn1c(SCC(=O)NCc2ccco2)nc2sc3c(c2c1=O)CCC3	8.57% (inactive)
C/C(=N\NC(=S)NCc1ccccc1)C1CCCCC1	3.71% (inactive)
Cc1ccc(C(=O)NC(=S)Nc2ccc(N3CCOCC3)cc2)cc1	-3.91% (inactive)
Cc1ccc(-n2nc3cc(Cl)c(NC(=O)c4ccco4)cc3n2)cc1	-10% (inactive)
COC(=O)C1C(=O)NCC1c1ccc(C)cc1 (stereo not drawn)	-2.75% (inactive)
c1ccc2c(NC3C4CC5CC(C4)CC3C5)nc(N3CCOCC3)nc2c1 (stereo not drawn)	31.8% (active)
Cc1nn(Cc2ccccc2)c(C)c1C(=O)NCCN1C(=O)S/C(=C\c2ccc(F)cc2)C1=O	-0.53% (inactive)
N#C/C(=C\c1ccc(-c2cccc([N+](=O)[O-])c2)o1)C(=O)NCCN1CCOCC1	0.61% (inactive)
O=C(Cc1cccs1)Nc1cccc(-c2nc3ccccc3[nH]2)c1	3.86% (inactive)
COc1ccc(NC(=O)CSc2nc(N)c(-c3ccccc3)c(=O)[nH]2)cc1	7.14% (inactive)
Cc1ccc(-n2c(SCC(=O)Nc3ncc(Cl)cc3Cl)nc3ccccc32)cc1	-2.49% (inactive)
CC(=O)Oc1ccccc1C1=NN(C(C)=O)C(c2ccccc2)C1 (stereo not drawn)	1.31% (inactive)
Fc1ccccc1Cn1cnc(NC(=S)NCCc2ccccc2)n1	0.55% (inactive)

Compound	inhibition
Cc1c(CN2CCCC(C(=O)c3cccc(Cl)c3)C2)c(=O)n(-c2ccccc2)n1C (stereo not drawn)	-2.25% (inactive)
CCC(=O)Nc1cccc(NC(=O)CSc2nnnn2C2CCCC2)c1	3.57% (inactive)
O=C(CN1C2=NCCN2c2ccccc21)c1cccs1	3.06% (inactive)
Cc1ccc(S(=O)(=O)N(C)CC(=O)OCC(=O)N2CC(=O)Nc3ccccc32)cc1	1.33% (inactive)
CC(C[N+](C)(C)C)OC(N)=O (stereo not drawn)	-2.3% (inactive)
CCCC(=O)Nc1ccc(Cl)c(NC(=O)c2ccc(Br)o2)c1	-1.88% (inactive)
CN(C)S(=O)(=O)c1cc(NC(=O)CN2C(=O)NC3(CCCc4ccccc43)C2=O)ccc1Cl (stereo not drawn)	-4.16% (inactive)
C(=C\c1ccccc1)/CSc1nnc(-c2cccnc2)n1Cc1ccco1	9.54% (inactive)
COc1cc2c(cc1/C=C1/NC(=O)N(c3ccccc3)C1=O)OCO2	6.09% (inactive)
COc1ccc(C2Nc3ccccc3C(=O)N2c2ccc(Cl)cc2)cc1Cn1cc([N+](=O)[O-])cn1 (stereo not drawn)	3.97% (inactive)
Cc1nonc1C(=O)N/N=C/c1ccc(O)cc1	-0.92% (inactive)
CN1CCN(C(=O)/C(=C\c2cccs2)NC(=O)c2cccs2)CC1	-0.85% (inactive)
COc1cccc(CNCCc2c[nH]c3ccccc23)c1OCc1ccccc1F	21.9% (active)
OCCCN1c2ccccc2Nc2nnc(-c3ccccc3)cc21	-7.91% (inactive)
CCCOC(=O)c1cc2ccccc2oc1=O	1.89% (inactive)
COc1ccc(C(=O)NN2C(=O)C3C(c4ccccc4)C=CC(c4ccccc4)C3C2=O)cc1 (stereo not drawn)	11.3% (inactive)
COc1ccc(-c2cc(C(=O)n3cnc4ccccc43)c3ccccc3n2)cc1	26.2% (active)
COCCNC(=O)c1onc(CSc2cccc(C)c2)c1C(=O)O	9.11% (inactive)
CCCOc1ccc(C(=O)NCCc2ccccc2)cc1	4.6% (inactive)
COCCNC(=O)COc1ccc(C)c(C)c1	-3.6% (inactive)
CCCC(=O)Nc1nc2ccc(NC(=O)c3c(F)c(F)c(OC)c(F)c3F)cc2s1	33.9% (active)
Cc1occc1C(=O)N1CCCc2ccccc21	1.99% (inactive)
CCOC(=O)CSc1nc2c(sc(=S)n2CCc2ccccc2)c(=O)n1Cc1ccco1	34.8% (active)
O=C(/C=C/c1ccco1)Nc1cccc(-c2nc3ccccc3[nH]2)c1	20.3% (active)
N#Cc1ccc(N2Cc3ccccc3/C2=N/C(=O)Nc2ccc(Cl)cc2)cc1	-0.16% (inactive)

Compound	inhibition
CCc1ccc(OCC(=O)OCC(=O)c2c(N)n(C)c(=O)n(C)c2=O)cc1	-0.61% (inactive)
COC(=O)C1=C(Nc2ccc(OC)cc2)C=C(C)C(C(=O)OC)C1c1ccc(C)cc1 (stereo not drawn)	14.2% (inactive)
CCOC(=O)c1cccnc1NC(=O)c1ccncc1	-1.05% (inactive)
Nc1nonc1-c1nc2ccccc2n1CCC(=O)O	2.11% (inactive)
O=C(NNC1=C(C(=O)C(F)(F)F)CCC1)c1ccncc1	0.61% (inactive)
COC(=O)C(C(=O)Nc1cccc(Cl)c1C)C1CCCC1 (stereo not drawn)	5.62% (inactive)
O=C(Nc1ccccc1Cl)c1ccc2nsnc2c1	0.69% (inactive)
CC[C@H](C)[C@@H](C(=O)N1CCNCC1)n1cc([C@@H](N)Cc2ccc(O)cc2)nn1	4.22% (inactive)
CN(C)CCNC(=O)Cc1ccc([N+](=O)[O-])cc1	-2.56% (inactive)
O=C(/C=C\c1cn(-c2ccccc2)nc1-c1cccs1)N1CCOCC1	4.67% (inactive)
CCCCCCC(=O)Nc1nc(C)c(-c2csc(Nc3cc(Cl)ccc3OC)n2)s1	11.2% (inactive)
CC(NC(=O)COC(=O)c1ccc(Cl)cc1O)c1ccc(F)cc1 (stereo not drawn)	-0.49% (inactive)
CCCCCCC(=O)Nc1nc(C)c(-c2csc(Nc3cccc(OC)c3)n2)s1	28.2% (active)
CCc1ccc(CNC(=O)C2CCCN(c3nc4ccccc4o3)C2)cc1 (stereo not drawn)	26.4% (active)
O=c1oc2c(CN3CCCCC3)c(O)ccc2c2c1CCCCC2	6.84% (inactive)
Cc1nn(C)c(C)c1Sc1ccccc1N	-0.64% (inactive)
Cc1ccc(/C=N/NC(=O)c2sccc2OCc2ccc(F)cc2)cc1	27.2% (active)
Cc1ccccc1-c1n[nH]c(=S)n1C	1.64% (inactive)
O=C(CSc1nnnn1-c1ccc2c(c1)CCC2)Nc1ccc2c(c1)OCCO2	6.81% (inactive)
CS(=O)(=O)n1nc(-c2ccccc2)nc1NCc1ccco1	-0.86% (inactive)
Oc1ccc(-c2[nH]ncc2-c2nc3ccccc3s2)c(O)c1	62.6% (active)
O=C(CCCNS(=O)(=O)c1cccc2nsnc12)NCCN1CCN(c2ccccc2F)CC1	1.63% (inactive)
CCC1(C)Cc2c(sc3nc(SC)nc(N)c23)CO1 (stereo not drawn)	-1.88% (inactive)
COc1ccc(C(C[N+](=O)[O-])n2nc(C)cc2C)cc1 (stereo not drawn)	-2.49% (inactive)
CCCOc1ccccc1C1CC(=O)Nc2cc3c(cc21)OCO3 (stereo not drawn)	8.29% (inactive)

Compound	inhibition
CC1CC1C(=O)OCC(=O)c1c(N)n(C)c(=O)n(C)c1=O (stereo not drawn)	0.59% (inactive)
ClC1(Cl)CC1CSc1ncn[nH]1 (stereo not drawn)	3.1% (inactive)
COc1ccc(-c2[nH]nc(-c3ccccc3)c2-c2nc3ccccc3[nH]2)cc1	20.3% (active)
COc1ccc(F)cc1C(=O)C1CCCN(C(=O)CCc2ccccn2)C1 (stereo not drawn)	6.35% (inactive)
OCC1(CCc2ccccc2)CCN(Cc2ccc3nsnc3c2)CC1	22.8% (active)
CC(=O)Oc1c(C(=O)c2nnc(C)o2)c(=O)n(Cc2ccccc2)c2ccccc12	1.05% (inactive)
Cc1cccc(NC(=S)NC23CN4CN(CN(C4)C2)C3)c1	-0.45% (inactive)
O=c1c2ccccc2c(-c2ccc(F)cc2)nn1-c1ccc(C(F)(F)F)cc1	21.4% (active)
Cc1nc(-c2ccccc2)sc1C(=O)/C=C/N(C)C	6.13% (inactive)
CC(=O)NCCC(=O)Nc1nc(C)c(Cc2ccc3c(c2)OCO3)s1	3.53% (inactive)
Cc1ccc(S(=O)(=O)/N=C(\N)c2ccc(F)cc2)cc1	-5.62% (inactive)
CCCS(=O)(=O)N1CCCC(C(=O)N2CCN(c3ccccc3)CC2)C1 (stereo not drawn)	0.57% (inactive)
OCCC1CN(Cc2cnc(-c3ccccc3)s2)CCN1CCc1ccccc1 (stereo not drawn)	-0.62% (inactive)
O=C(CC1CCCCC1)Nc1c2c(nn1-c1ccc(F)cc1)CS(=O)(=O)C2	46.3% (active)
CC(=O)Nc1nc2ccccc2n1Cc1ccc(C)cc1	6.94% (inactive)
O=C(Nc1ccncc1)c1cc(-c2ccccn2)nc2ccc(Br)cc12	-2.88% (inactive)
O=C(O)/C=C/c1cn(Cc2ccccc2)nc1-c1cccs1	20.8% (active)
N=c1c2c(-c3ccccc3)c(-c3ccccc3)oc2ncn1Cc1ccco1	25.5% (active)
O=S(=O)(NCCSc1ccccn1)c1ccc(Cl)cc1	7.92% (inactive)
O=C1NC(=Nc2ccc(Cl)cc2)SC1Cc1cccc(Cl)c1Cl (stereo not drawn)	-1.29% (inactive)
OCCNCc1cccc(OCc2ccccc2Cl)c1	11.2% (inactive)
Cc1ccc(OCC(=O)Nn2cnc3ccccc32)cc1	8.06% (inactive)
Cc1ccc(C(=O)N/C(=C/c2ccc(-c3cccc([N+](=O)[O-])c3)o2)C(=O)NCCCN(C)C)cc1	27.8% (active)
